From ChEMBL document CHEMBL1130061, “Discovery and biological activity of orally active peptidyl trifluoromethyl ketone inhibitors of human neutrophil elastase” (J Med Chem, 1997) come the findings set out here.

Assay [1] concerns Cricetinae gen. sp. As to the kind of experiment: Inhibition at the oral dose of 25 mg/kg 30 min prior to […] dose of 10 microg of HNE in hamster. It counts as functional, Cricetulus griseus.
A further assay deals with T1, Neutrophil elastase (Homo sapiens, UniProt P08246).
T1 sequence (P08246 whole entry): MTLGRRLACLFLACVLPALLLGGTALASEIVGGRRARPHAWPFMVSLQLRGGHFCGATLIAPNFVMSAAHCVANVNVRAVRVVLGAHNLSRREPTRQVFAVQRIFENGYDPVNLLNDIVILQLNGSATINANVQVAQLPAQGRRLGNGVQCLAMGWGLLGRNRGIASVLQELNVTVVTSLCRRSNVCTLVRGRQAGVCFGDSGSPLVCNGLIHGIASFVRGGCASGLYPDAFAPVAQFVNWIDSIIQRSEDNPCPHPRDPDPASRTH
Description: Inhibitory activity against Human Neutrophil Elastase by HNE-catalyzed hydrolysis of MeO-Suc-Ala-Ala-Pro-Val-pNa.

Assay [2] has as its system Mesocricetus auratus. Description: Oral administration at a dose of 37.5 mg/kg 30 min prior to HNE (100 mg/hamster) and reduction in the number of white blood cells was reported.
Assay [3] is filed under the species Mesocricetus auratus. As to the kind of experiment: Reduction in wet lung weight relative to the body weight in hamsters.
The test system of assay [4] is Mesocricetus auratus. Description: Oral administration at a dose of 37.5 mg/kg 30 min prior to HNE and reduction in the number of white blood cells was reported.
Assay [5] deals with Cricetinae gen. sp. As to the kind of experiment: Inhibition at the oral dose of 10 mg/kg 30 min prior to […] dose of 50 microg of HNE in hamster. It counts as functional, Cricetulus griseus. An outline of the steps:
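Anesthetized hamsters received HNE (50 µg/hamster) intratracheally, with the compound given orally as a solution in 10% PEG/PBS 30 min beforehand. Lung hemorrhage was quantified 4 h later by spectrophotometric hemoglobin measurement in lung lavage. Percent inhibition is relative to HNE and saline controls: 100% equals saline, 0% equals HNE.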

Each structure is given as a SMILES string. Numbered stars: 1 amine (or outer) side, 2 acyl side, 3 side chain; on linkers, the order of the positions; unused ones are H or OH. Peptide text beside a SMILES is read from it. * marks the point of attachment. CO = O=C([*:1])[*:2]; NHPh = c1ccc(N*)cc1; CF3 = FC(F)(F)*

Turning to `CC(C)[C@H](NC(=O)N1CCOCC1)C(=O)N1CCC[C@H]1C(=O)N[C@H](C(=O)C(F)(F)C(F)(F)F)C(C)C`, the inhibition in vivo at 25 mg/kg in the assay on Cricetinae gen. sp. [1] was determined as 69%. On Neutrophil elastase, this compound had a Ki of 170 nM.

As to `COc1ccc(S(=O)(=O)N[C@H](C(=O)N2CCCC2C(=O)NC(C(=O)C(F)(F)F)C(C)C)C(C)C)cc1` (some centres undefined), the Reduction in the assay on Mesocricetus auratus [2] is -42%. Besides, in the assay listed under Mesocricetus auratus [3], the Lw/Bw is 29. Also, the Ki at Neutrophil elastase was determined as 8 nM.

Turning to `COc1ccc(C(=O)N[C@H](C(=O)N2CCC[C@H]2C(=O)N[C@H](C(=O)C(F)(F)F)C(C)C)C(C)C)cc1`, in the assay on Mesocricetus auratus [4], the Reduction stood at 91%. The same compound returned an inhibition in vivo at 10 mg/kg in the assay with Cricetinae gen. sp. [5] of 84%. Besides, the Lw/Bw in the assay filed under Mesocricetus auratus [3] amounted to 77.

As for `CC(C)[C@H](NC(=O)Oc1ccccc1)C(=O)N1CCC[C@H]1C(=O)N[C@H](C(=O)C(F)(F)F)C(C)C`, the Reduction in the assay with Mesocricetus auratus [4] was 77%. Besides, in the assay with Cricetinae gen. sp. [5], the inhibition in vivo at 10 mg/kg was determined as 91%. The Lw/Bw in the assay filed under Mesocricetus auratus [3] is reported as 62. For the same compound, the affinity at Neutrophil elastase corresponds to a Ki of 1.3 nM.

In the case of `CC(=O)N[C@H](C(=O)N1CCC[C@H]1C(=O)N[C@H](C(=O)C(F)(F)F)C(C)C)C(C)C` (HELM PEPTIDE1{[ac].V.P.V.[FC(F)(F)[*:1]]}$$$$V2.0), the Reduction in the assay on Mesocricetus auratus [2] was -120%. In the assay listed under Mesocricetus auratus [3], this compound had a Lw/Bw of 8. At Neutrophil elastase, this compound registered a Ki of 45 nM.

In the case of `CC(C)C(NC(=O)C1CCCN1C(=O)[C@@H](NC(=O)c1cc(C(=O)O)cc(C(=O)O)c1)C(C)C)C(=O)C(F)(F)F` (some centres undefined), in the assay on Mesocricetus auratus [2], the Reduction is -105%. The Lw/Bw in the assay filed under Mesocricetus auratus [3] was -45. At Neutrophil elastase, this compound yielded a Ki of 43 nM.

As to `CC(C)[C@H](NC(=O)c1ccc(O)c(O)c1)C(=O)N1CCC[C@H]1C(=O)N[C@H](C(=O)C(F)(F)F)C(C)C`, the Reduction in the assay with Mesocricetus auratus [2] was -41%. Moreover, the Lw/Bw in the assay filed under Mesocricetus auratus [3] was -73. This compound had a Ki at Neutrophil elastase of 16 nM.

Take `CC(C)C(NC(=O)C1CCCN1C(=O)[C@@H](NC(=O)CCC(=O)NS(=O)(=O)c1cccc2ccccc12)C(C)C)C(=O)C(F)(F)F` (some centres undefined): in the assay with Mesocricetus auratus [2], the Reduction is -212%. Moreover, the Lw/Bw in the assay filed under Mesocricetus auratus [3] was -80. Moreover, on Neutrophil elastase, the Ki came to 6.1 nM.

Take `CC(C)[C@H](NC(=O)Nc1ccccc1)C(=O)N1CCC[C@H]1C(=O)N[C@H](C(=O)C(F)(F)F)C(C)C` ({NHPh-CO}-Val-Pro-Val-CF3): the Reduction in the assay on Mesocricetus auratus [2] is -184%. Moreover, the Lw/Bw in the assay filed under Mesocricetus auratus [3] is -2. On Neutrophil elastase, the Ki amounted to 2.6 nM.

As to `CC(C)[C@H](NS(=O)(=O)c1ccccc1)C(=O)N1CCC[C@H]1C(=O)N[C@H](C(=O)C(F)(F)F)C(C)C`, in the assay on Mesocricetus auratus [2], the Reduction was -48%. The Lw/Bw in the assay listed under Mesocricetus auratus [3] was 29. For the same compound, the affinity at Neutrophil elastase, expressed as Ki, was 14 nM.

In turn, `CC(C)[C@H](NC(=O)c1ccc(C(=O)N2CCOCC2)cc1)C(=O)N1CCC[C@H]1C(=O)N[C@H](C(=O)C(F)(F)C(F)(F)F)C(C)C` had an inhibition in vivo at 25 mg/kg in the assay with Cricetinae gen. sp. [1] of 74%. This compound also displayed a Ki on Neutrophil elastase of 25 nM.

As to `CC(C)[C@H](NC(=O)c1c[nH]cn1)C(=O)N1CCC[C@H]1C(=O)N[C@H](C(=O)C(F)(F)F)C(C)C`, the Reduction in the assay on Mesocricetus auratus [2] is -267%. For the same compound, the Lw/Bw in the assay listed under Mesocricetus auratus [3] is -42. The same compound returned a Ki at Neutrophil elastase of 63 nM.

With `CC(C)[C@H](NC(=O)c1ccncc1)C(=O)N1CCC[C@H]1C(=O)N[C@H](C(=O)C(F)(F)F)C(C)C`, the Reduction with Mesocricetus auratus [2] was -45%. Further, the Lw/Bw in the assay listed under Mesocricetus auratus [3] is -15. The compound further had a Ki on Neutrophil elastase of 3.8 nM.

As to `CC(C)[C@H](NC(=O)c1ccccc1)C(=O)N1CCC[C@H]1C(=O)N[C@H](C(=O)C(F)(F)F)C(C)C` (HELM PEPTIDE1{[O=C(c1ccccc1)[*:2]].V.P.V.[FC(F)(F)[*:1]]}$$$$V2.0), the Reduction in the assay on Mesocricetus auratus [2] was -7%. For the same compound, the Lw/Bw in the assay filed under Mesocricetus auratus [3] is reported as 62. Further, affinity at Neutrophil elastase was put at a Ki of 6.8 nM.

As for `CCOC(=O)c1ccc(/C=C/C(=O)N[C@H](C(=O)N2CCCC2C(=O)NC(C(=O)C(F)(F)F)C(C)C)C(C)C)cc1` (some centres undefined), in the assay on Mesocricetus auratus [2], the Reduction was -48%. For the same compound, the Lw/Bw in the assay filed under Mesocricetus auratus [3] is -122. Moreover, the inhibitory constant (Ki) on Neutrophil elastase is 0.43 nM.

A word on the inhibition in vivo: it is the change of the read-out against control, counted positive when it falls. Read a low inhibition in vivo as little suppression. One may read the Ki as the dissociation constant of the complex between target and ligand, obtained from inhibition or displacement.
